From article PMC2741010 (Biochemistry, 2009)
Residue numbers refer to the chain shown, from its start. Where “and” joins values, the source holds several entries; their conditions need not be identical. Identical values can stand only once.

Tests used:
Experiment in all cases: 3′-CMP titration followed by 1H-15N HSQC, NMR line shape analysis
[1] = molecular target: T1, RNase AECP (RNase A with loop 1 from ECP) (Bos taurus, UniProt P61823, DEL40-47/INS50PP/S49L/Y51R); assay type: binding
T1 sequence (P61823 with tags, fused parts or gaps DEL40-47/S49L/INS50PP/Y51R): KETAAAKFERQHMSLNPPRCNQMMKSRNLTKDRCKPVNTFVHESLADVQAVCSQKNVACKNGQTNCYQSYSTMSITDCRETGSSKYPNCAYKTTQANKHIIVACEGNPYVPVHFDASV

WT RNase A = molecular target: T2, WT RNase A (Bos taurus, UniProt P61823); assay type: binding, bovine; details: for koff: global two-state fit of residues, 298 K, pH 6.4
T2 sequence (P61823 27-150): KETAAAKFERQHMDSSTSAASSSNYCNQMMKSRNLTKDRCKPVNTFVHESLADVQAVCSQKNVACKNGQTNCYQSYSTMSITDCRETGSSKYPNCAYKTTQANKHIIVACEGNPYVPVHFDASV
Procedure, shortened: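 Each point recorded as a 1H-15N sensitivity-enhanced HSQC at 11.7 T, with spectral widths of 1600 Hz (t1) and 7000 Hz (t2). Kd and koff were taken from NMR line-shape fits of backbone amide shift changes.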

RNase A (H48A) = molecular target: T3, RNase A (H48A) (Bos taurus, UniProt P61823, H74A); assay type: binding
T3 sequence (P61823 27-150 H74A): T2 sequence (P61823 27-150) with H48A

`Nc1ccn([C@@H]2O[C@H](CO)[C@@H](OP(=O)(O)O)[C@H]2O)c(=O)n1` [3′-CMP, cytidine-3′-monophosphate] was tested, and the Kd [1] was 300 ± 16 µM, the kon ([1]; RNase AECP chimera, kon determined from koff/Kd) was 3.20 × 10^5 ± 3.45 × 10^4 M^−^1s^−^1 and the “decrease in koff relative to WT” value ([1]; RNase AECP vs WT RNase A) was 10 fold and ~ 10 fold. The “reduction of binding affinity relative to WT” value ([1]; RNase AECP vs WT RNase A) was ~ 4 fold, the koff ([1]; pH 6.4) was 96 ± 9 s⁻¹ and the Kd (WT RNase A) was 74 ± 2 µM. The koff (WT RNase A; WT RNase A) was 1155 ± 120 s⁻¹, the kon (WT RNase A; WT RNase A, kon determined from koff/Kd) was 1.56 × 10^7 ± 1.67 × 10^6 M^−^1s^−^1 and the koff (WT RNase A; pH 6.4, WT RNase A) was roughly 1200 s⁻¹. The Kd (RNase A (H48A)) was 895 ± 50 µM, the “decrease in koff relative to WT” value (RNase A (H48A); H48A vs WT RNase A) was 10 fold and ~ 10 fold and the “reduction of binding affinity relative to WT” value (RNase A (H48A); H48A vs WT RNase A) was ~ 12 fold. For the same compound, the kon (RNase A (H48A); RNase A H48A mutant, kon determined from koff/Kd) was 1.59 × 10^5 ± 2.30 × 10^4 M^−^1s^−^1 and the koff (RNase A (H48A); pH 6.4) was 142 ± 19 s⁻¹.
